Data set [1] deals with Serine/threonine-protein kinase PIM (Homo sapiens, UniProt P11309+Q9P1W9+Q86V86). The data set is described as follows: Inhibition of Pim1/2 in human KMS-12-BM cells assessed as phosphorylation of full-length BAD protein at Ser-112 incubated for 110 mins by flow cytometric analysis in presence of 20% FBS. It is filed as cell-based. The gist of the method: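 Cell assay in KMS-12-BM, a multiple myeloma line with relatively high endogenous Pim-1/2. Pim-dependent phosphorylation of full-length endogenous BAD at Ser-112 measured.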

Data set [2] in a line: Equilibrium solubility of compound in PBS by HPLC analysis. Format: physicochemical.
Data set [3] has as its target Serine/threonine-protein kinase pim-1 (Homo sapiens, UniProt P11309). The data set is described as follows: Inhibition of human full-length Pim1 expressed in Escherichia coli assessed as phosphorylation of biotinylated BAD peptide at Ser-112 preincubated for 30 mins followed by substrate addition measured after 1 hr by HTRF assay.
Data set [4] addresses Serine/threonine-protein kinase pim-2 (Homo sapiens, UniProt Q9P1W9). The data set is described as follows: Inhibition of human full-length Pim2 expressed in Escherichia coli assessed as phosphorylation of biotinylated BAD peptide at Ser 112 preincubated for 30 mins followed by substrate addition measured after 1 hr by HTRF assay. The gist of the method: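 Cell-free kinase assay using recombinant Pim-1 or Pim-2. Read-out is phosphorylation of a short BAD peptide sequence spanning Ser-112.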

The nature of data set [5]: Clearance in Sprague-Dawley rat at 1 mg/kg, iv. It is filed as ADME, organism-based. To be noted: in vivo. The gist of the method: (§1)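 Pharmacokinetics in male Sprague–Dawley rats. Clearance also expressed as a percentage of liver blood flow. Oral bioavailability determined.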
The nature of data set [6]: Volume of distribution at steady state in Sprague-Dawley rat at 1 mg/kg, iv. Format: ADME, organism-based. Particulars: in vivo, read-out: Vdss. The gist of the method:
as §1

Data set [7] in a line: Oral bioavailability in Sprague-Dawley rat at 5 mg/kg. To be noted: in vivo. It is filed as ADME, organism-based. The gist of the method: as §1
The nature of data set [8]: Half life in Sprague-Dawley rat at 1 mg/kg, iv. Particulars: in vivo. It is filed as ADME, organism-based. The gist of the method: as §1
A short description of data set [9]: Apparent permeability in pig LLC-PK1 cells at 5 uM. Format: ADME, cell-based, Sus scrofa.
Data set [10] in a line: Drug metabolism in human liver microsomes assessed as compound turnover at 1 uM incubated for 30 mins. It is filed as ADME. Particulars: read-out: Drug metabolism.
Data set [11] can be described thus: Drug metabolism in rat liver microsomes assessed as compound turnover at 1 uM incubated for 30 mins. It is filed as ADME. Particulars: read-out: Drug metabolism.
A short description of data set [12]: Protein binding in rat assessed as as fraction unbound at 5 uM by rapid equilibrium dialysis method. Format: ADME. To be noted: plasma.
The nature of data set [13]: Half life in Sprague-Dawley rat at 2 mg/kg, iv. Format: ADME, organism-based. To be noted: in vivo. The gist of the method:
as §1

A short description of data set [14]: Volume of distribution at steady state in Sprague-Dawley rat at 2 mg/kg, iv. To be noted: in vivo, read-out: Vdss. Format: ADME, organism-based. The gist of the method: as §1
A short description of data set [15]: Clearance in Sprague-Dawley rat at 2 mg/kg, iv. It is filed as ADME, organism-based. To be noted: in vivo. The gist of the method: as §1

Converted amounts (≈) assume the structure as drawn.

Sequence of Serine/threonine-protein kinase pim-1 (P11309 whole entry): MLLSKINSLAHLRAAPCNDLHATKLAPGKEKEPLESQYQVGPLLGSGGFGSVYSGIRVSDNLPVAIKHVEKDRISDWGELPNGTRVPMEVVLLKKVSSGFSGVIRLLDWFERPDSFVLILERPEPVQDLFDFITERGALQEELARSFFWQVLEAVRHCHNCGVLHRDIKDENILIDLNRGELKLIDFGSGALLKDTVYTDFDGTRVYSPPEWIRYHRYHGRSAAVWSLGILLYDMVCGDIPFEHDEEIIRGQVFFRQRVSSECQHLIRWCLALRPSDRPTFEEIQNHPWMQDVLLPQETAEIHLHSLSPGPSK
Sequence of Serine/threonine-protein kinase pim-2 (Q9P1W9 whole entry): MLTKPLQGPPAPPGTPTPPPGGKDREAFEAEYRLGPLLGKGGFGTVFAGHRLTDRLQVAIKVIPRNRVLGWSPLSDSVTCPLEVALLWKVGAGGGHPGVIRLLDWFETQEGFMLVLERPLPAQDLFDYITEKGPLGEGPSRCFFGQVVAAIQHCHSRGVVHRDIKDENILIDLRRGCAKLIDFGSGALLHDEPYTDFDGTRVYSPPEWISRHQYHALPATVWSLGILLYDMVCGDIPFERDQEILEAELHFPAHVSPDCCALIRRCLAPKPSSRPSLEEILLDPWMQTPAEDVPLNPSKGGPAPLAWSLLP

Consider `Cc1nc2cccc3c2nc1NC[C@H](C)CC[C@H]1CNC(=O)c2cc-3[nH]c21`, for which the results for the IC50 in data set [1], in data set [3] and in data set [4] were 25 nM, 0.5 nM and 0.4 nM, respectively. In addition, in [2], the thermodynamic solubility was less than 5 µM.
In the case of `Cc1nc2cccc3c2nc1N[C@H](C)CCC[C@H]1CNC(=O)c2cc-3[nH]c21`, the values for the IC50 in data set [1], in data set [3] and in [4] were 37 nM, 0.1 nM and 0.2 nM, respectively. Moreover, the solubility (thermodynamic) in [2] was less than 5 µM.
Take `C/C1=C\C[C@H]2CNC(=O)c3cc([nH]c32)-c2cccc3nc(C)c(nc23)NC1`: the clearance in data set [5] was 40 mL/min/kg. The results for the IC50 in [1], in data set [3] and in [4] were 16 nM, 0.1 nM and 0.08 nM, respectively. Further, the Vd in [6] turned out to be 3.1 L/kg. Further, the bioavailability in [7] worked out at 35%. For the same compound, the thermodynamic solubility in data set [2] is 27 µM (≈ 9.7 µg/mL). This compound also gave a half-life in data set [8] of 168 min. For the same compound, in data set [9], the Papp at 5 µM came to 33 ×10⁻⁶ cm/s. Further, the metabolised at 0.5 h, 1 µM in [10] and in [11] was 45% in each case. The fraction unbound at 5 µM in data set [12] worked out at 0.0071.
Take `Cc1nc2cccc3c2nc1N[C@@H](C)/C=C/C[C@H]1CNC(=O)c2cc-3[nH]c21`: the IC50 in data set [1] amounted to 26 nM; in data set [3], 0.6 nM; in data set [4], 0.3 nM. The solubility (thermodynamic) in data set [2] was less than 5 µM.
On to `C/C1=C/C[C@H]2CNC(=O)c3cc([nH]c32)-c2cccc3nc(C)c(nc23)NC1`, for which the results for the IC50 in data set [1], in [3] and in data set [4] were 14 nM, 0.4 nM and 0.2 nM, respectively. In data set [7], the bioavailability turned out to be 17%. Moreover, in data set [13], the half-life was 366 min. Besides, the thermodynamic solubility in [2] was 23 µM (≈ 8.27 µg/mL). The apparent permeability coefficient (Papp) at 5 µM in data set [9] amounted to 40 ×10⁻⁶ cm/s. Also, the Vd in data set [14] turned out to be 1.8 L/kg. The clearance in data set [15] was 15.8 mL/min/kg. The metabolised at 0.5 h, 1 µM turned out to be 17% in data set [10] and 42% in data set [11]. Moreover, the fraction unbound at 5 µM in [12] is 0.016.
For `Cc1nc2cccc3c2nc1NC/C=C\C[C@@H]1CNC(=O)c2cc-3[nH]c21`, the results for the IC50 in data set [1], in [3] and in [4] were 370 nM, 2 nM and 1 nM, respectively.
On the same counts, the results for `Cc1nc2cccc3c2nc1NC/C=C/C[C@@H]1CNC(=O)c2cc-3[nH]c21` are 880 nM, 1 nM and 1 nM.
In the case of `Cc1nc2cccc3c2nc1NC/C=C/C[C@H]1CNC(=O)c2cc-3[nH]c21`, the IC50 stood at 106 nM in [1], 1 nM in data set [3] and 0.5 nM in [4]. The compound further displayed a thermodynamic solubility in [2] of less than 5 µM.
For `Cc1nc2cccc3c2nc1NCCCC[C@H]1CNC(=O)c2cc-3[nH]c21`, the IC50 in data set [1] came out at 20 nM; in data set [3], 0.07 nM; in data set [4], 0.05 nM. In data set [2], this compound had a thermodynamic solubility of 7 µM (≈ 2.43 µg/mL).
As to `CCCCNc1nc2c(-c3cc4c([nH]3)CCNC4=O)cccc2nc1C`, the IC50 worked out at 3 nM in [3] and 2 nM in data set [4].
In the case of `Cc1nc2cccc3c2nc1NCCCC[C@@H]1CNC(=O)c2cc-3[nH]c21`, the IC50 in data set [1] is 100 nM; in data set [3] it was 0.4 nM; in [4], 0.2 nM.
For `Cc1nc2cccc3c2nc1N[C@@H](C)CCC[C@H]1CNC(=O)c2cc-3[nH]c21`, the IC50 amounted to 40 nM in data set [1], 1 nM in data set [3] and 0.4 nM in [4]. In data set [2], this compound came in with a thermodynamic solubility of less than 5 µM.
For the compound `Cc1nc2cccc(-c3cc4c([nH]3)CCNC4=O)c2nc1Nc1ccccc1`, the IC50 was found to be 184 nM in [1], 3 nM in data set [3] and 2 nM in data set [4].
Regarding `Cc1nc2cccc3c2nc1N[C@H](C)/C=C/C[C@H]1CNC(=O)c2cc-3[nH]c21`, the IC50 in data set [1] worked out at 20 nM; in data set [3], 0.3 nM; in data set [4], 0.05 nM. Moreover, in data set [2], the solubility (thermodynamic) is less than 5 µM.
On the same counts, the results for `Cc1nc2cccc3c2nc1NC/C=C\C[C@H]1CNC(=O)c2cc-3[nH]c21` are 21 nM, 0.06 nM, 0.07 nM and less than 5 µM.
For `Cc1nc2cccc3c2nc1NC[C@@H](C)CC[C@H]1CNC(=O)c2cc-3[nH]c21`, in that order: 37 nM, 0.3 nM, 0.3 nM and less than 5 µM.
Take `CCCNc1nc2c(-c3cc4c([nH]3)CCNC4=O)cccc2nc1C`: in data set [4], the IC50 is 2 nM.
